# Bioassay records (PubChem BioAssay)
# PfGluPho inh – PfG6PD (Plasmodium falciparum) enzyme inhibition. PfGluPho enzyme, NADPH resazurin-diaphorase fluorescence. inhibition, % at 20 µM. 350,000 compounds, 0.78% hits;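 active means inhibition reaching at least a set limit at 20 µM in the primary screen, cut at about 59% in these data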;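 further: 0% = DMSO wells with substrate and 100% = DMSO wells lacking glucose-6-phosphate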
# G6PDH CS – counter-screen for G6PDH assay hits: L. mesenteroides G6PDH inhibition; 200,000 compounds, 0.12% hits; Purified L. mesenteroides G6PDH, diaphorase/resazurin coupled fluorescence, 45 min; AID 1020; inhibition, % at 5 µM; in the data active means inhibition above about 50%
# Diaphorase act – diaphorase activation or chemical reduction counter-screen; Diaphorase/resazurin coupled assay, resorufin fluorescence, 16 min; hits give high values; 1 = vehicle wells, 0 = NADH-free wells; 190,000 compounds, 0.005% hits; activation factor at 20 µM; AID 1229;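 active means diaphorase activity raised at least twofold by the compound at 20 µM; inactive means activation factor below 2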
#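 Assay system: Purified diaphorase enzyme from Clostridium kluyveri | Amount: Enzyme 0.07 U/mL final | Dosing: Compound 20 µM once, DMSO 1% | Timing: 16 min reaction at room temperature | Detection: Fluorescence, excitation 544 nm and emission 590 nm | Evaluation: Higher resorufin formation from activation or reduction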
# HKDC1 inh – HKDC1 (human) hexokinase inhibition | Q2TB90 | inhibition, % at 20 µM | recombinant HKDC1, G6PDH/diaphorase resazurin coupled fluorescence | AID 493160 | 340,000 compounds, 0.16% hits;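 active means inhibition above about 35% when tested at 20 µM, limit read from the data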;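 further: plate controls were DMSO wells with enzyme for no effect and DMSO wells lacking enzyme for full effect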
# Target sequence (Q2TB90 whole entry, looked up): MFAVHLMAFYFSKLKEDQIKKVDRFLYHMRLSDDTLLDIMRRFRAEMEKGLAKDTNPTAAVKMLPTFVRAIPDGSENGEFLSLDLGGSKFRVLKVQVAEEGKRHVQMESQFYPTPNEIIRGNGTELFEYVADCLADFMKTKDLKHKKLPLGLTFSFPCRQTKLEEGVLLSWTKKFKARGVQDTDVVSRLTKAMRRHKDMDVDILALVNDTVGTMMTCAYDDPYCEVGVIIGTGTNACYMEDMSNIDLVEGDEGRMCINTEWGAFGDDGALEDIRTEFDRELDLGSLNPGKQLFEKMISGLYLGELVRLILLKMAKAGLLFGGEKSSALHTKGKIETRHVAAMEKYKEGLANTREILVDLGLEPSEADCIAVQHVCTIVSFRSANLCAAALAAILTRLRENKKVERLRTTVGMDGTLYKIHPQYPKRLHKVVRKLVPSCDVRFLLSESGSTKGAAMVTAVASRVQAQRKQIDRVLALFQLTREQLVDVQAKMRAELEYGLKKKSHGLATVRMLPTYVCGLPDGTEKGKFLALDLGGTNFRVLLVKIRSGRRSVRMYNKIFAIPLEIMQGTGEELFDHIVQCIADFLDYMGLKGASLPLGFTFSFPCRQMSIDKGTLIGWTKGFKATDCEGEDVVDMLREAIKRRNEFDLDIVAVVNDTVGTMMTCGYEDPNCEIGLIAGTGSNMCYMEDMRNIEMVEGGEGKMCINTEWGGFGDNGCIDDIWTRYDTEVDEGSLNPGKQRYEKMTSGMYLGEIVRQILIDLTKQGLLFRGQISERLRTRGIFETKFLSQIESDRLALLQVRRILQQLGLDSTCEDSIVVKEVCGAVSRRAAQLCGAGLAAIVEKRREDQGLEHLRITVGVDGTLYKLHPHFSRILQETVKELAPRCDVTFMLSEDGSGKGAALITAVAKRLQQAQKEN
#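 Test system: Recombinant HKDC1 (HK5) hexokinase enzyme, produced in-house | Input: HKDC1 at 5 µg/mL | Buffer or medium: Tris pH 8.0 buffer with MgCl2, Tween-20, BSA, BME | Schedule: 90 min reaction incubation at room temperature, dark | Technique: Resazurin-to-resorufin fluorescence via G6PDH and diaphorase coupling, 525/613 nm | Controls: DMSO wells with and without enzyme mix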
# Diaphorase inh – counter-screen for diaphorase-based assays: diaphorase inhibitors and chemical oxidizers. 190,000 compounds, 0.69% hits. inhibition, % at 20 µM. AID 1217. diaphorase resazurin-to-resorufin fluorescence, NADH, 16 min; bacterial (C. kluyveri) enzyme, not human;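 active means primary screen inhibition at 20 µM above a set limit, cut at about 50% in these data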;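 further: plate controls were DMSO with full reaction for no effect and wells lacking NADH for full effect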
#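 Assay system: diaphorase enzyme from Clostridium kluyveri; Input: enzyme working solution with 0.14 U/mL diaphorase; Timing: 16 min at room temperature; Technique: resorufin fluorescence, excitation 544 nm, emission 590 nm; Benchmarks: positive control minus NADH, DMSO neutral control.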
# Active calls of the source: *; . = no result given. In the library only some 1.2% were active in any assay of this set; here they are far more common.
SMILES,PfGluPho inh,G6PDH CS,Diaphorase act,HKDC1 inh,Diaphorase inh
COc1ccc(OC)c(C2CC(=O)N3CN(c4cccc(Cl)c4)CSC3=C2C#N)c1 (stereo unspecified),56,7,0.5,3,46
CCCSC1=N/C(=C\C=C\c2ccco2)C(=O)S1,25,8,0.5,4,51*
N#C/C(C(N)=O)=c1/ccc2c(c1)N1C3=C(CCCC3)CC3CCCCC31N=2 (stereo unspecified),44,11,0.1,52*,91*
CCN1CCCC1CNC(=O)Cn1cc(C)c(=O)[nH]c1=O (stereo unspecified),-20,.,.,-5,.
CCOC(=O)c1nnn2c1nc(N1CCCCC1)c1ccccc12,12,.,.,-1,.
CCCn1c(=S)[nH]c2ccccc2c1=O,9,14,0.8,-10,19
N=c1c(C(=O)NCc2ccccc2)cc2c(=O)n3ccccc3nc2n1Cc1ccco1,13,-1,0.3,6,68*
NCCc1ccc(O)c(O)c1,40,47,0.5,-9,54*
O=[N+]([O-])c1ccccc1N/N=C/c1cccc(O)c1O,-9,.,.,-5,.
Cc1oc2c(c1C(=O)O)C(=O)c1ccccc1C2=O,32,44,0.9,14,7
COc1cc(C2CC(=O)N3CN(c4ccccc4C)CSC3=C2C#N)cc(OC)c1OC (stereo unspecified),.,25,0.4,.,59*
O=C1CSC(=Nc2cccc([N+](=O)[O-])c2)N1,17,.,.,-2,.
O=C(NCc1ccccc1)c1sc(=S)n2c1[nH]c(=O)c1ccccc12,-16,8,0.3,13,73*
COc1ccc(OC)c(C2CC(=O)N3CN(c4cccc(Cl)c4C)CSC3=C2C#N)c1 (stereo unspecified),83*,7,0.5,12,52*
c1ccc2[nH]c3cc4ncnc4cc3nc2c1,-33,31,0.4,14,55*
Cc1cc(C(=O)N2CCc3c([nH]c4ccccc34)C2c2c(F)cccc2Cl)no1 (stereo unspecified),14,1,0.4,-6,57*
CSc1nc(N)nc2c1ncn2CC(=O)NCc1ccc2[nH]ccc2c1,16,.,.,-4,.
O=C(/C(=N/N=C/c1ccc(O)c(O)c1)c1ccccc1)c1ccccc1,-16,-5,0.5,-3,51*
Cn1ccc(C(=O)OCC(=O)Nc2cccc3ccccc23)n1,-8,3,0.9,-2,8
CC(=O)Oc1ccc(-c2cc3c(OC(C)=O)cc(OC(C)=O)cc3oc2=O)cc1,21,.,.,9,.
NNC(=O)c1cc(-c2ccc(N)cc2)nc2ccc(Br)cc12,-4,.,.,0,.
C#CCOCCOCCOCCNc1nc(N2CCN(C(=O)CCCCCCCCCCNC(=O)[C@@H](CCSC)n3cc(CCO)nn3)CC2)nc(N2CCN(C(=O)CCCCCCCCCCNC(=O)[C@H](CCCN=C(N)N)n3cc(C[C@@H](C)CC)nn3)CC2)n1,69*,.,.,10,.
CSc1ccc(/C=C2\C(=N)N3N=C(CC(=O)N4CCCCC4)SC3=NC2=O)cc1,-27,.,.,9,.
Cc1ccc2nsnc2c1NS(=O)(=O)c1c(C)ccc2nsnc12,-8,5,0.8,-2,21
CCCC(=O)OCCNc1cc(SCCC(=O)OC)c2nonc2c1[N+](=O)[O-],25,2,0.2,1,75*
SMILES,PfGluPho inh,G6PDH CS,Diaphorase act,HKDC1 inh,Diaphorase inh
Cc1ccc(C)c(S(=O)(=O)N2CCCC2CNC(=O)C(=O)NC2CCCC2)c1 (stereo unspecified),4,.,.,-1,.
COc1ccc(S(=O)(=O)N2CCN(c3ccc4nnc(-c5ccccc5)n4n3)CC2)cc1,25,6,0.5,14,53*
O=C(Cc1ccccc1)N/N=C/c1ccc2cccc(O)c2n1,-14,56*,0.8,6,15
Cn1c(CC2C(=O)Nc3ccc(Br)cc32)nc2ccccc2c1=O (stereo unspecified),9,-24,0.8,8,17
CC(C)(C)N1C(=O)Cc2c1nc(N)c1c(N)nc(N3CCCCC3CO)c(C#N)c21 (stereo unspecified),89*,46,0.4,25,56*
CCO[C@@H]1OC(C(=O)N2CCN(Cc3ccc4c(c3)OCO4)CC2)=C[C@H](c2cn(C(C)=O)c3ccccc23)[C@H]1CCCO,11,18,0.4,3,56*
Nc1ccccc1NC1CCCCC1,2,10,0.2,0,82*
Cc1noc(C)c1CSCC(=O)Nc1nc(-c2ccc(F)c(F)c2)cs1,17,.,.,7,.
CC(=O)N(\C=C/C=C/C=C1\Sc2ccccc2C1=O)c1ccccc1,15,3,0.5,9,53*
OCCCNC(=S)Nc1ccc2nc(-c3ccccn3)c(-c3ccccn3)nc2c1,57,52*,0.3,9,68*
